Reference: ChEMBL document CHEMBL2062493, “Synthesis and evaluation of [¹¹C]Cimbi-806 as a potential PET ligand for 5-HT₇ receptor imaging” (Bioorg Med Chem, 2012)

Legend:
[1] = Drug uptake in Danish Landrace pig striatum pre-treated with SB269970 at 468+/-31 MBq, iv administered 30 mins post SB269970-treatment measured up to 20 mins by PET scanning; format: ADME, organism-based, Sus scrofa; conditions: in vivo
In short: (§1)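 Images were co-registered to an MRI atlas of the pig brain. Striatum was the mean of caudate and putamen, thalamus the mean of lateral and medial thalamus, and each region left/right averaged. Uptake is expressed as SUV (kBq/mL normalized to injected dose per kg). For the blocking condition, SB-269970 was infused at 0.5–1.0 mg/kg/h from 30 min before the second scan.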

[2] = Drug uptake in Danish Landrace pig thalamus at 468+/-31 MBq, iv after 20 mins by PET scanning; format: ADME, organism-based, Sus scrofa; conditions: in vivo; in short: as §1
[3] = Drug uptake in Danish Landrace pig thalamus pre-treated with SB269970 at 468+/-31 MBq, iv administered 30 mins post SB269970-treatment measured up to 20 mins by PET scanning; format: ADME, organism-based, Sus scrofa; conditions: in vivo; in short: as §1
[4] = Drug uptake in Danish Landrace pig cerebellum at 468+/-31 MBq, iv up to 20 mins by PET scanning; format: ADME, organism-based, Sus scrofa; conditions: in vivo; in short: as §1
[5] = Drug uptake in Danish Landrace pig cerebellum pre-treated with SB269970 at 468+/-31 MBq, iv administered 30 mins post SB269970-treatment measured up to 20 mins by PET scanning; format: ADME, organism-based, Sus scrofa; conditions: in vivo; in short: as §1
[6] = Drug uptake in Danish Landrace pig cerebellum at 468+/-31 MBq, iv after 20 mins by PET scanning; format: ADME, organism-based, Sus scrofa; conditions: in vivo; in short: as §1
[7] = Drug uptake in Danish Landrace pig striatum at 468+/-31 MBq, iv up to 20 mins by PET scanning; format: ADME, organism-based, Sus scrofa; conditions: in vivo; in short: as §1
[8] = Free fraction in Danish Landrace pig plasma at 5 MBq after 3 hrs by equilibrium dialysis; format: ADME, cell-free, Sus scrofa
Plasma [9] = experiment: Drug metabolism in Danish Landrace pig plasma pre-treated with SB269970 at 468+/-31 MBq, iv administered 30 mins post SB269970-treatment measured upto 90 mins; format: ADME, organism-based, Sus scrofa; conditions: in vivo
In short: (§2)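 Blood was drawn at 2.5–90 min and centrifuged; plasma was filtered 0.45 µm and analysed for parent and radiometabolites by column-switching HPLC with online radioactivity detection. For the blocking condition, SB-269970 was infused at 0.5–1.0 mg/kg/h from 30 min before the second scan and continued throughout it.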

[10] = Drug uptake in Danish Landrace pig striatum at 468+/-31 MBq, iv after 20 mins by PET scanning; format: ADME, organism-based, Sus scrofa; conditions: in vivo; in short: as §1
[11] = Drug uptake in Danish Landrace pig thalamus at 468+/-31 MBq, iv up to 20 mins by PET scanning; format: ADME, organism-based, Sus scrofa; conditions: in vivo; in short: as §1
Plasma [12] = experiment: Drug metabolism in Danish Landrace pig plasma at 468+/-31 MBq, iv; format: ADME, Sus scrofa; in short: as §2
[13] = Lipophilicity, log D of the compound at pH 7.4 by HPLC analysis; format: physicochemical; conditions: buffer
In short: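 Measured by RP-HPLC on a C8 column at 37 °C with 50:50 25 mM sodium phosphate pH 7.4/MeOH at 2 mL/min and UV detection at 254 nm. LogD was derived from log retention factor via a calibration line of reference compounds with known logD.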

[14] = Displacement of [3H]SB269970 from 5HT7R in Danish Landrace pig brain section after 2 hrs by autoradiography; parameters: species or system Sus scrofa
In short: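 Pig brain sections incubated 2 h with [3H]SB-269970 plus varying competitor in 50 mM Tris–HCl pH 7.4. Washes were 3 × 5 min in ice-cold buffer, then a dip in ice-cold water. Sections were dried and exposed to tritium-sensitive plates for 14 days. Specific binding (total minus non-specific) was plotted against competitor concentration.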

SMILES	Drug uptake [1]	Drug uptake [2]	Drug uptake [3]	Drug uptake [4]	Drug uptake [5]	Drug uptake [6]	Drug uptake [7]	fraction unbound at 3 h, 5 MBq [8]	Drug metabolism (Plasma [9])	Drug uptake [10]	Drug uptake [11]	Drug metabolism (Plasma [12])	logD [13]	Ki [14]
COc1cccc(OC)c1-c1cccc(CCN(C)[11CH3])c1	Not Active	Not Active	Not Active	Active	Not Active	Not Active	Active	0.235	Active	Not Active	Active	Active		
COc1cccc(OC)c1-c1cccc(CCN(C)C)c1													4.4	8.82 nM
